In the library only some 1.9% were active in any assay of this set; here they are far more common.
NadD block = NadD (S. aureus) enzyme inhibition; purified NadD enzyme, colorimetric absorbance read-out; inhibition, % at 20 µM; 360,000 compounds, 0.78% hits; AID 602399; in the data active means inhibition above about 26%
Rce1 inh = yeast Ras-converting enzyme inhibition | yeast membranes, quenched prenylated peptide cleavage fluorescence | calls only | 290,000 compounds, 0.27% hits | AID 2563;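 active means fall in fluorescence gain of 50% or more versus controls, with final raw signal at or below 3038400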
HCV core dimer = HCV core protein dimerization inhibition. TR-FRET GST/Flag-core106 dimerization, 1536-well. inhibition, % at 5 µM. 300,000 compounds, 0.33% hits;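 active means inhibition above the mean of all tested compounds plus 3 SD, set per screening campaign, cut at about 45% in these data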
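Assay system: Tagged HCV core106 pair (GST and Flag) | Buffer or medium: KF-containing HEPES buffer, pH 7.45, DTT, CHAPS, BSA | Also added: Eu donor and XL665 acceptor anti-tag antibodies | Dosing: One concentration, 5 µM, in 0.5% DMSO | Timing: 4 h at 22.5 °C | Technique: TR-FRET 671 and 617 nm emission | Repeats: Singlicate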
Pemphigus Ab inh = blocks pemphigus antibody binding to human desmoglein-3 | AID 588358 | binding (percent of control), % at 10 µM | P32926 | 310,000 compounds, 0.48% hits | DSG3-coupled beads, scFv-anti-DSG3-GFP binding, flow cytometry; stronger effect = lower value;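 active means binding more than 3 SD below its plate's average and above zero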
Target sequence (P32926 whole entry, looked up): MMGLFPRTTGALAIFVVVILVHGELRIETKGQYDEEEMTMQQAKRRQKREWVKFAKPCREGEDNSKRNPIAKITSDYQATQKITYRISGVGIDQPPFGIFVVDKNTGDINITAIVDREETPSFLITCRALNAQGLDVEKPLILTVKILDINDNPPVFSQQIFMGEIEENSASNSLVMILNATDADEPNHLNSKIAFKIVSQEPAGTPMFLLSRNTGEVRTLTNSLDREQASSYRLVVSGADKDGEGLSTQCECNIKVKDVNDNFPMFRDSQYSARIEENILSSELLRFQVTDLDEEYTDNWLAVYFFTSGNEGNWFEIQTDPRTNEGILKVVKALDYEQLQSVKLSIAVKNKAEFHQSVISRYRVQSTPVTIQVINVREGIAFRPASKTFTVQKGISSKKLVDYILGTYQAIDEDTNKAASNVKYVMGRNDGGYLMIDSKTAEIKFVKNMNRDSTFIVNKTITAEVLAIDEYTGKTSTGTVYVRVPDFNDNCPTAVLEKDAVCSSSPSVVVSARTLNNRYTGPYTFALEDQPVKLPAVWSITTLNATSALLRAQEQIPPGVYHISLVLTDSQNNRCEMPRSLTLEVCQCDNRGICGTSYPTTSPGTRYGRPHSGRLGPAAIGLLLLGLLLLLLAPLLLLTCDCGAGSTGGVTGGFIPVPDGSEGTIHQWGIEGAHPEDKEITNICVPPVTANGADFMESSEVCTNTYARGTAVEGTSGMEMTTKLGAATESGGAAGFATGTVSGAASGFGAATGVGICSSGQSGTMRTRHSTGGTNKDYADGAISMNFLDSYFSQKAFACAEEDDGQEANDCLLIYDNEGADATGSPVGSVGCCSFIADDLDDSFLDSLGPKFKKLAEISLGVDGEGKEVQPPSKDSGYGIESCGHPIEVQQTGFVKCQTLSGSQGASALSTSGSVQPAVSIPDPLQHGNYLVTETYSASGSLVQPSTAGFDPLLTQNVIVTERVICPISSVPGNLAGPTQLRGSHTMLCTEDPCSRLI
TbMetRS inhib = blocks T. brucei methionyl-tRNA synthetase activity; purified T. brucei MetRS, ATP depletion, Kinase-Glo luminescence; inhibition, % at 11.9 µM; 360,000 compounds, 0.4% hits;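 active means inhibition above a per-plate cutoff of the control wells' mean inhibition plus 3 SD, cut at about 5.5% in these data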
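Material: parasite MetRS enzyme / Replication: singlicate, one well per compound / Signal: luminescence of leftover ATP / Schedule: 2 h aminoacylation at 25 °C after 15 min preincubation / Medium: HEPES-MgCl2-KCl buffer plus DTT, spermine, BSA, pyrophosphatase / Doses: 11.9 µM single point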
Large screens that a line does not name were inactive.

Cc1ccc(NC(=O)/C(=C\c2ccc([N+](=O)[O-])cc2)NC(=O)c2ccccc2)cc1	none
COc1ccc(-c2cc(C(=O)N3CCN(c4ccccc4)CC3)c3ccccc3n2)cc1	Rce1 inh active
Cc1nc2ccccc2n1CCc1ccccc1	none
CCOC(=O)c1[nH]c2c(c1C)C(=O)CC(c1ccco1)C2 (configuration not stated)	none
Cc1cccc(S(=O)(=O)c2c(N)n(/N=C/c3ccccc3)c3nc4ccccc4nc23)c1	Pemphigus Ab inh 89
O=C(C1CC1)N1CCc2cc(S(=O)(=O)N3CCCc4ccccc43)ccc21	none
CCC1NC(C(=O)O)Cc2c1[nH]c1ccccc21 (configuration not stated)	none
COc1cc(-c2nc3ccccn3c2/N=C/c2cccc(OC)c2O)ccc1O	Rce1 inh active
COc1ccc(C2=NN3C(C2)c2ccccc2OC32C(=O)N(C)c3ccccc32)cc1 (configuration not stated)	HCV core dimer 65 (no result: Pemphigus Ab inh)
Cc1ccc(/C=N/NC(=O)c2nnn(-c3nonc3N)c2CSc2ccccc2)cc1	none
CC(C)C[C@@H](CNCC(=O)[C@H](Cc1c[nH]c2ccccc12)NC(=O)c1[nH]cnc1C(=O)N[C@@H](C)CN)NC(=O)c1nc[nH]c1C(=O)N[C@@H](CC(=O)O)C(=O)O	TbMetRS inhib 11 (no result: Rce1 inh, HCV core dimer)
O=C(N/N=C/C=C/c1ccc([N+](=O)[O-])cc1)c1cccs1	HCV core dimer 48.9
Cc1nc(N)c(Cc2ccccc2F)c(N)n1	Pemphigus Ab inh 24
CCn1c(SCC(=O)Nc2nc3ccccc3s2)nnc1-c1ccc(Br)cc1	Pemphigus Ab inh -18
O=C(Nc1ccccc1Oc1ccccc1)c1cnccn1	none
COc1ccccc1CNC(=O)CSc1ccc(-c2cccs2)nn1	none (no result: Pemphigus Ab inh)
Cc1cc(C)c(NC(=S)NC(=O)c2ccc(-c3ccccc3)cc2)c(C)c1	Pemphigus Ab inh 41
COc1ccc(CN(C)S(=O)(=O)c2nnc(NC(=O)c3cccc(OC)c3)s2)cc1	none
O=c1c(-c2ccccc2)c(O)c2ccccc2n1-c1ccccc1	Rce1 inh active
CCN(CC)c1ccc(/C=N/N(c2ccccc2)c2ccccc2)c(O)c1	none
c1ccc2c(c1)[nH]c1c(NCC3CCCO3)ncnc12 (configuration not stated)	TbMetRS inhib 54.4
Cc1ccc(NS(=O)(=O)c2ccc(Cl)c(N=Nc3c(O)[nH]c(=O)[nH]c3=O)c2)cc1Cl	NadD block 31 (no result: Rce1 inh, HCV core dimer)
Nc1ccc(N)c(C(=O)O)c1	NadD block 33, Pemphigus Ab inh 51
CCOc1ccc(-c2c(C(=O)N/N=C/c3cccs3)nnn2-c2nonc2N)cc1	Rce1 inh active, Pemphigus Ab inh inconclusive
O=C(COc1ccc(S(=O)(=O)N2CCCC2)cc1)NCc1cccnc1	none
CC(Sc1ccccc1)C(=O)NNC(=O)c1csc(N2CCOCC2)n1 (configuration not stated)	none
N#Cc1c(NCCCO)nc(-c2ccco2)c2c1CCCC2	Rce1 inh inconclusive
CCC1(c2ccccc2)NC(=O)N(CC(=O)Nc2ccc3c(c2)OCO3)C1=O (configuration not stated)	none
Cc1ccc2nc(SCC(=O)Nc3cccc([N+](=O)[O-])c3)[nH]c2c1	TbMetRS inhib 72.4
CCNc1ccc(Br)cc(C(=O)/C=C/c2c(Cl)cccc2Cl)c1=O	NadD block 56
COc1cc2c(=O)n(CC3CCCO3)c(=O)n(CC(=O)Nc3ccc(F)cc3F)c2cc1OC (configuration not stated)	none
O=C1C=C(NCCc2cc(Br)c(O)c(Br)c2)C(=O)c2ncccc21	Pemphigus Ab inh 58 (no result: Rce1 inh, HCV core dimer)
Cc1nc(NC(=O)c2cccc(-c3cc4ccccc4oc3=O)c2)ccc1Br	Rce1 inh active
COC(C/C=C/[C@H](O)[C@@H](C)OCc1ccccc1)OC	Rce1 inh active
C(=N\Nc1nc2ccccc2[nH]1)/c1ccccn1	none (no result: HCV core dimer)
Cc1ccc(C(=O)N/N=C/c2cc(C)n(-c3ccc(Br)cc3)c2C)cc1[N+](=O)[O-]	NadD block 35
Nc1nc(SCc2nnc(SCC(=O)O)n2-c2ccccc2)nc2sc3c(c12)CCCC3	Pemphigus Ab inh -17.2
O=[N+]([O-])c1cc(CN2CCN(c3ccccc3)CC2)c(O)c2ncccc12	NadD block 71
CC(NC(=O)/C=C/c1ccco1)c1nc2ccccc2n1Cc1ccccc1F (configuration not stated)	Pemphigus Ab inh 81
COc1ccc(C(=O)Nc2oc(-c3ccccc3)c(-c3ccccc3)c2C#N)cc1	HCV core dimer 46.9 (no result: Pemphigus Ab inh)
O=C(NNC(=O)c1ccccc1F)c1ccc(-n2cncn2)c([N+](=O)[O-])c1	none
CC(=O)Nc1ccc(OCc2ccc(S(=O)(=O)Cc3ccccc3)cc2)cc1	none
Cc1cc(C)cc(OCC(=O)OCC(=O)Nc2cc(S(=O)(=O)N3CCOCC3)ccc2C)c1	none (no result: Rce1 inh, HCV core dimer)
CCOC(=O)c1ccccc1NC(=O)/C=C/c1cc(OC)c(OC)c(OC)c1	none
Cc1cc(C)c(S(=O)(=O)/N=C2\C=C(Nc3ccc(C(=O)O)cc3)C(=O)c3ccccc32)c(C)c1	NadD block 31
Cc1c(C(=O)OCc2ccccc2)[nH]c2c1C(=O)CC(c1ccco1)C2 (configuration not stated)	HCV core dimer 51
Cc1cccc(N2CCc3c2nc2ccc(Br)cc2c3N)c1	Rce1 inh active
CCOc1ccc(C2c3c(oc4cc(C)c(C)cc4c3=O)C(=O)N2CCCN(C)C)cc1OC (configuration not stated)	none
O=C(COC(=O)CCC1CCCC1)Nc1nc2c(F)c(F)c(F)cc2s1	none
Cc1ccc(CCNC(=O)C2CCCN(C(=O)N(C)C)C2)cc1 (configuration not stated)	none
NC(=O)CSc1nc(N)c2c3c(sc2n1)CCCCC3	none
CCOc1nc(NCCO)nc(Nc2ccc([N+](=O)[O-])cc2)n1	none
Cc1ccc2nc(SCc3ccc([N+](=O)[O-])cc3)[nH]c2c1	TbMetRS inhib 18.8
COc1cccc2cc(C(=O)N3CCCCCCC3)c(=O)oc12	Pemphigus Ab inh 19
CCC(C)N1C(=O)CCC1C(=O)NCCc1ccc(Cl)cc1 (configuration not stated)	none
CCOc1ccccc1NC(=O)Cn1nnc(C(=O)NCCc2ccc(OCC)c(OCC)c2)c1N	none
O=C(Nc1ccccc1N1CCOCC1)C1CCN(S(=O)(=O)c2ccc(F)cc2)CC1	Rce1 inh active
Cc1ccc(C2=NOC(=O)/C2=C\C=C\c2ccccc2)cc1	NadD block 25.9 (no result: HCV core dimer)
O=C(CSc1ccc(-c2ccc(F)cc2)nn1)N1CCOCC1	none
CCCC1=NN2C(=N)/C(=C\c3cc(C)n(-c4cccc(C)c4)c3C)C(=O)N=C2S1	NadD block 53
